# Measurements reported in ChEMBL document CHEMBL2331168, “Anticonvulsant evaluation of aminoalkanol derivatives of 2- and 4-methylxanthone” (Bioorg Med Chem, 2013).
# Activity calls are given as the source filed them.
# Tests used:
# Mus musculus [1] = assay: Anticonvulsant activity in albino mouse assessed as protection against subcutaneous pentetrazole-induced seizures at 30 mg/kg, ip after 0.5 hrs; assay type: functional, organism-based; parameters: dose 30 mg/kg
# Outline: (§1)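 Male albino mice (Carworth Farms No. 1) received compound ip in 0.5% methylcellulose, then pentetrazole 85 mg/kg sc in 0.9% NaCl at 0.5 or 4 h. Mice were watched for at least 30 min. Protection meant no threshold seizure, defined as a single clonic spasm lasting at least 5 s. Scored as protected/tested.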
# Rattus norvegicus [2] = assay: Anticonvulsant activity in Sprague-Dawley rat assessed as protection against maximal electroshock-induced seizures at 30 mg/kg, po after 4 hrs; assay type: functional, organism-based; parameters: dose 30 mg/kg
# Outline: (§2)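 Male Sprague-Dawley rats dosed orally at 30 mg/kg and tested at 0.25, 0.5, 1, 2 and 4 h. Seizures were induced by 60 Hz alternating current at 150 mA for 0.2 s through corneal electrodes, after a drop of 0.9% NaCl in each eye. Protection meant abolition of hindlimb tonic extension. Reported as protected/tested, usually 4 rats per time point.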
# Rattus norvegicus [3] = assay: Neurotoxicity in Sprague-Dawley rat assessed as minimal motor impairment at 30 mg/kg, po after 2 hrs by rotorod test; conditions: in vivo
# Rattus norvegicus [4] = assay: Neurotoxicity in Sprague-Dawley rat assessed as minimal motor impairment at 30 mg/kg, po after 0.25 hrs by rotorod test; conditions: in vivo
# Mus musculus [5] = assay: Anticonvulsant activity in albino mouse assessed as protection against maximal electroshock-induced seizures at 300 mg/kg, ip after 0.5 hrs; assay type: functional, organism-based; parameters: dose 300 mg/kg
# Outline: (§3)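 Male albino mice (Carworth Farms No. 1) were given the compound ip as a suspension in 0.5% methylcellulose at 3–300 mg/kg. MES testing was at 0.5 and 4 h, sometimes also at 0.25 and 1 h. Current was 60 Hz, 50 mA, 0.2 s via corneal electrodes, with saline eye drops. Protection meant no hindlimb tonic extension, scored as protected/tested.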
# Mus musculus [6] = assay: Neurotoxicity in albino mouse assessed as minimal motor impairment at 100 mg/kg, ip after 4 hrs by rotorod test; assay type: toxicity, organism-based; parameters: dose 100 mg/kg, route intraperitoneal; conditions: in vivo
# Outline: (§4)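 Male albino mice (Carworth Farms No. 1) were dosed ip with suspensions in 0.5% methylcellulose and put on a 1 in. knurled rod rotating at 6 rpm at set times after dosing. Neurotoxicity meant failure to stay on the rod for at least 1 min in each of three trials. Scored as impaired/tested.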
# Mus musculus [7] = assay: Anticonvulsant activity in albino mouse assessed as protection against maximal electroshock-induced seizures at 30 mg/kg, ip after 4 hrs; assay type: functional, organism-based; parameters: dose 30 mg/kg; outline: as §3
# Rattus norvegicus [8] = assay: Neurotoxicity in Sprague-Dawley rat assessed as minimal motor impairment at 30 mg/kg, po after 4 hrs by rotorod test; conditions: in vivo
# Mus musculus [9] = assay: Anticonvulsant activity in albino mouse assessed as protection against maximal electroshock-induced seizures at 300 mg/kg, ip after 4 hrs; assay type: functional, organism-based; parameters: dose 300 mg/kg; outline: as §3
# Mus musculus [10] = assay: Anticonvulsant activity in albino mouse assessed as protection against subcutaneous pentetrazole-induced seizures at 30 mg/kg, ip after 4 hrs; assay type: functional, organism-based; parameters: dose 30 mg/kg; outline: as §1
# Mus musculus [11] = assay: Anticonvulsant activity in albino mouse assessed as protection against subcutaneous pentetrazole-induced seizures at 100 mg/kg, ip after 4 hrs; assay type: functional, organism-based; parameters: dose 100 mg/kg; outline: as §1
# Mus musculus [12] = assay: Anticonvulsant activity in albino mouse assessed as protection against subcutaneous pentetrazole-induced seizures at 300 mg/kg, ip after 0.5 hrs; assay type: functional, organism-based; parameters: dose 300 mg/kg; outline: as §1
# Mus musculus [13] = assay: Anticonvulsant activity in albino mouse assessed as protection against maximal electroshock-induced seizures at 30 mg/kg, ip after 0.5 hrs; assay type: functional, organism-based; parameters: dose 30 mg/kg; outline: as §3
# Rattus norvegicus [14] = assay: Neurotoxicity in Sprague-Dawley rat assessed as minimal motor impairment at 30 mg/kg, po after 0.5 hrs by rotorod test; conditions: in vivo
# Rattus norvegicus [15] = assay: Neurotoxicity in Sprague-Dawley rat assessed as minimal motor impairment at 30 mg/kg, po after 1 hr by rotorod test; conditions: in vivo
# Rattus norvegicus [16] = assay: Anticonvulsant activity in Sprague-Dawley rat assessed as protection against maximal electroshock-induced seizures at 30 mg/kg, po after 0.5 hrs; assay type: functional, organism-based; parameters: dose 30 mg/kg; outline: as §2
# Rattus norvegicus [17] = assay: Anticonvulsant activity in Sprague-Dawley rat assessed as protection against maximal electroshock-induced seizures at 30 mg/kg, po after 0.25 hrs; assay type: functional, organism-based; parameters: dose 30 mg/kg; outline: as §2
# Mus musculus [18] = assay: Neurotoxicity in albino mouse assessed as minimal motor impairment at 30 mg/kg, ip after 4 hrs by rotorod test; assay type: toxicity, organism-based; parameters: dose 30 mg/kg, route intraperitoneal; conditions: in vivo; outline: as §4
# Mus musculus [19] = assay: Anticonvulsant activity in albino mouse assessed as protection against subcutaneous pentetrazole-induced seizures at 300 mg/kg, ip after 4 hrs; assay type: functional, organism-based; parameters: dose 300 mg/kg; outline: as §1
# Rattus norvegicus [20] = assay: Anticonvulsant activity in Sprague-Dawley rat assessed as protection against maximal electroshock-induced seizures at 30 mg/kg, po after 1 hr; assay type: functional, organism-based; parameters: dose 30 mg/kg; outline: as §2
# Mus musculus [21] = assay: Anticonvulsant activity in albino mouse assessed as protection against subcutaneous pentetrazole-induced seizures at 100 mg/kg, ip after 0.5 hrs; assay type: functional, organism-based; parameters: dose 100 mg/kg; outline: as §1
# Rattus norvegicus [22] = assay: Anticonvulsant activity in Sprague-Dawley rat assessed as protection against maximal electroshock-induced seizures at 30 mg/kg, po after 2 hrs; assay type: functional, organism-based; parameters: dose 30 mg/kg; outline: as §2
# Mus musculus [23] = assay: Neurotoxicity in albino mouse assessed as minimal motor impairment at 300 mg/kg, ip after 4 hrs by rotorod test; assay type: toxicity, organism-based; parameters: dose 300 mg/kg, route intraperitoneal; conditions: in vivo; outline: as §4
# Mus musculus [24] = assay: Neurotoxicity in albino mouse assessed as minimal motor impairment at 30 mg/kg, ip after 0.5 hrs by rotorod test; assay type: toxicity, organism-based; parameters: dose 30 mg/kg, route intraperitoneal; conditions: in vivo; outline: as §4
# Mus musculus [25] = assay: Anticonvulsant activity in ip dosed albino mouse assessed as protection against maximal electroshock-induced seizures after 1 hr; assay type: functional
# Outline: (§5)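 ED50, with 95% confidence intervals, was the ip dose protecting 50% of mice in the MES test. It was measured at the stated post-dose time in male albino mice given suspensions in 0.5% methylcellulose. MES used 60 Hz, 50 mA, 0.2 s corneal stimulation, and the endpoint was abolition of hindlimb tonic extension.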
# Mus musculus [26] = species on record: Mus musculus; assay: Protective index, ratio TD50 for albino mouse to ED50 for albino mouse by maximal electroshock-induced seizure test after 1 hr; assay type: functional
# Outline: (§6)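 Protective index was calculated as mouse ip TD50 (rotorod) divided by mouse ip MES ED50, both obtained by quantitative dose-response testing at the stated post-dose time.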
# [27] = Neurotoxicity in ip dosed albino mouse assessed as minimal motor impairment after 1 hr by rotorod test; assay type: toxicity, organism-based; conditions: in vivo
# Outline: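 TD50, with 95% confidence intervals, was the ip dose causing neurotoxicity in 50% of male albino mice. Deficit was judged on the rotorod: a 1 in. knurled rod at 6 rpm, where failure to hold on for 1 min in each of three trials counted as deficit. Read at the stated time after dosing.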
# Mus musculus [28] = assay: Anticonvulsant activity in albino mouse assessed as protection against maximal electroshock-induced seizures at 100 mg/kg, ip after 0.5 hrs; assay type: functional, organism-based; parameters: dose 100 mg/kg; outline: as §3
# Mus musculus [29] = assay: Protective index, ratio TD50 for albino mouse to ED50 for albino mouse by subcutaneous pentetrazole-induced seizure test after 1 hr; assay type: functional
# Mus musculus [30] = assay: Anticonvulsant activity in ip dosed albino mouse assessed as protection against subcutaneous pentetrazole-induced seizures after 1 hr; assay type: functional
# Mus musculus [31] = assay: Anticonvulsant activity in ip dosed albino mouse assessed as protection against maximal electroshock-induced seizures after 0.5 hrs; assay type: functional; outline: as §5
# Mus musculus [32] = assay: Protective index, ratio TD50 for albino mouse to ED50 for albino mouse by subcutaneous pentetrazole-induced seizure test after 0.5 hrs; assay type: functional
# Mus musculus [33] = assay: Neurotoxicity in albino mouse assessed as minimal motor impairment at 100 mg/kg, ip after 0.5 hrs by rotorod test; assay type: toxicity, organism-based; parameters: dose 100 mg/kg, route intraperitoneal; conditions: in vivo; outline: as §4
# Mus musculus [34] = assay: Anticonvulsant activity in ip dosed albino mouse assessed as protection against subcutaneous pentetrazole-induced seizures after 0.5 hrs; assay type: functional
# Mus musculus [35] = species on record: Mus musculus; assay: Protective index, ratio TD50 for albino mouse to ED50 for albino mouse by maximal electroshock-induced seizure test after 0.5 hrs; assay type: functional; outline: as §6
# Mus musculus [36] = assay: Anticonvulsant activity in albino mouse assessed as protection against maximal electroshock-induced seizures at 100 mg/kg, ip after 4 hrs; assay type: functional, organism-based; parameters: dose 100 mg/kg; outline: as §3
SMILES,Activity (Mus musculus [1]),Activity (Rattus norvegicus [3]),Activity (Rattus norvegicus [4]),Activity (Mus musculus [5]),Activity (Mus musculus [6]),Activity (Mus musculus [7]),Activity (Rattus norvegicus [8]),Activity (Mus musculus [9]),Activity (Mus musculus [10]),Activity (Mus musculus [11]),Activity (Mus musculus [12]),Activity (Mus musculus [13]),Activity (Rattus norvegicus [14]),Activity (Rattus norvegicus [15]),Activity (Rattus norvegicus [16]),Activity (Rattus norvegicus [17]),Activity (Mus musculus [18]),Activity (Mus musculus [19]),Activity (Rattus norvegicus [20]),Activity (Mus musculus [21]),other results
CN(Cc1ccc2oc3ccc(Cl)cc3c(=O)c2c1)C(C)(C)CO,inactive,Non-toxic,Non-toxic,Active,Non-toxic,inactive,Non-toxic,Active,inactive,inactive,inactive,inactive,Non-toxic,Non-toxic,inactive,inactive,Non-toxic,inactive,inactive,inactive,Activity (Rattus norvegicus [2]): inactive; Activity (Rattus norvegicus [22]): inactive; Activity (Mus musculus [23]): Non-toxic
CC[C@H](CO)NCc1ccc2oc3cc(OC)ccc3c(=O)c2c1,inactive,Non-toxic,Non-toxic,Active,Non-toxic,inactive,Non-toxic,Active,inactive,inactive,inactive,inactive,Non-toxic,Non-toxic,inactive,inactive,Non-toxic,inactive,–,inactive,Activity (Mus musculus [24]): Non-toxic; ED50 (Mus musculus [25]): 107 mg/kg; Ratio TD50/ED50 (Mus musculus [26]): 2.51; TD50 at 1 h [27]: 269 mg/kg; Activity (Mus musculus [28]): Active; Ratio TD50/ED50 (Mus musculus [29]): <1.54; Activity (Rattus norvegicus [22]): inactive; Activity (Mus musculus [23]): Non-toxic; ED50 (Mus musculus [30]): > 175 mg/kg
CCC(CO)NCc1ccc2oc3cc(OC)ccc3c(=O)c2c1 (racemic),inactive,Non-toxic,Non-toxic,Active,Non-toxic,inactive,Non-toxic,Active,inactive,inactive,inactive,inactive,Non-toxic,Non-toxic,–,–,Non-toxic,inactive,inactive,inactive,ED50 (Mus musculus [31]): 80 mg/kg; Activity (Mus musculus [24]): Non-toxic; Ratio TD50/ED50 (Mus musculus [32]): <0.43; TD50 at 1 h [27]: 213 mg/kg; Activity (Mus musculus [33]): Non-toxic; Activity (Mus musculus [28]): Active; ED50 (Mus musculus [34]): > 500 mg/kg; Ratio TD50/ED50 (Mus musculus [35]): 2.66; Activity (Mus musculus [36]): inactive
